15 molecules from ChEMBL document CHEMBL3616399, “Design, synthesis, and structure-activity relationship studies of novel thienopyrrolidone derivatives with strong antifungal activity against Aspergillus fumigates” (Eur J Med Chem, 2015) can be followed below.

≈ marks a conversion by molar mass, not a printed value.

Common to all, as to type: functional
The test system of assay [1] is Candida albicans. Briefly: Antifungal activity against Candida albicans SC5314 after 24 hrs by serial dilution method. The settings on record: SC5314, 24 h. The gist of the method:
(§1)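 MIC by broth serial dilution per NCCLS/CLSI (M27-A3 yeasts, M38-A2 filamentous) in 96-well plates; ATCC strains plus clinical isolates; C. parapsilosis 22019 run as quality-control strain in every assay. Compounds dissolved in DMSO, serially diluted in growth medium; incubation 35 °C; MIC read at 24 h (Candida), 48 h (A. fumigatus), 72 h (C. neoformans).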

Assay [2] deals with Candida albicans. Briefly: Antifungal activity against Candida albicans Y0109 after 24 hrs by serial dilution method. The settings on record: Y0109, 24 h. The gist of the method: as §1
The subject of assay [3] is Candida parapsilosis. Briefly: Antifungal activity against Candida parapsilosis 22019 after 24 hrs by serial dilution method. The conditions noted are these: Lodderomyces parapsilosis, 22019, 24 h. The essentials:
as §1

Assay [4] deals with Cryptococcus neoformans. Briefly: Antifungal activity against Cryptococcus neoformans 32609 after 72 hrs by serial dilution method. The conditions noted are these: Cryptococcus neoformans, 32609, 72 h. The gist of the method: as §1
Assay [5] deals with Nakaseomyces glabratus. Briefly: Antifungal activity against Candida glabrata 537 after 24 hrs by serial dilution method. The conditions noted are these: Nakaseomyces glabratus, 537, 24 h. The gist of the method: as §1
In assay [6] the test system is Aspergillus fumigatus. Briefly: Antifungal activity against Aspergillus fumigatus 7544 after 48 hrs by serial dilution method. The conditions noted are these: Aspergillus fumigatus, 7544, 48 h. The gist of the method: as §1

Consider `Cc1ccc(-c2cc3c(s2)C(=O)N([C@H](C)[C@](O)(Cn2cncn2)c2ccc(F)cc2F)C3)cc1`, for which the MIC in assay [1] is 0.0312 µg/mL (≈ 0.065 µM); in assay [2], 0.0312 µg/mL (≈ 0.065 µM); in assay [3] it was 0.0625 µg/mL (≈ 0.13 µM); in assay [4], 0.0625 µg/mL (≈ 0.13 µM); in assay [5], 0.0625 µg/mL (≈ 0.13 µM); in assay [6], 4 µg/mL (≈ 8.32 µM).
`Cc1cccc(-c2cc3c(s2)C(=O)N([C@H](C)[C@](O)(Cn2cncn2)c2ccc(F)cc2F)C3)c1`: the MIC is 0.0625 µg/mL (≈ 0.13 µM) in assay [1]; 0.0625 µg/mL (≈ 0.13 µM) in assay [2]; 0.125 µg/mL (≈ 0.26 µM) in assay [3]; 0.125 µg/mL (≈ 0.26 µM) in assay [4]; 0.0625 µg/mL (≈ 0.13 µM) in assay [5]; 4 µg/mL (≈ 8.32 µM) in assay [6].
On to `COc1ccc(-c2cc3c(s2)C(=O)N([C@H](C)[C@](O)(Cn2cncn2)c2ccc(F)cc2F)C3)cc1`, for which the MIC in assay [1] was 0.0156 µg/mL (≈ 0.0314 µM); in assay [2], 0.0156 µg/mL (≈ 0.0314 µM); in assay [3], 0.0625 µg/mL (≈ 0.126 µM); in assay [4], 0.0625 µg/mL (≈ 0.126 µM); in assay [5], 0.0625 µg/mL (≈ 0.126 µM); in assay [6] it was 4 µg/mL (≈ 8.06 µM).
Take `COc1cccc(-c2cc3c(s2)C(=O)N([C@H](C)[C@](O)(Cn2cncn2)c2ccc(F)cc2F)C3)c1`: the minimum inhibitory concentration (MIC) was found to be 0.0625 µg/mL (≈ 0.126 µM) in assay [1]; 0.0625 µg/mL (≈ 0.126 µM) in assay [2]; 0.125 µg/mL (≈ 0.252 µM) in assay [3]; 0.25 µg/mL (≈ 0.503 µM) in assay [4]; 0.125 µg/mL (≈ 0.252 µM) in assay [5]; 8 µg/mL (≈ 16.1 µM) in assay [6].
Turning to `C[C@@H](N1Cc2cc(-c3ccc(Cl)cc3)sc2C1=O)[C@](O)(Cn1cncn1)c1ccc(F)cc1F`, the minimal inhibitory concentration (MIC) was found to be 0.0156 µg/mL (≈ 0.0311 µM) in assay [1]; 0.0156 µg/mL (≈ 0.0311 µM) in assay [2]; 0.0625 µg/mL (≈ 0.125 µM) in assay [3]; 0.0625 µg/mL (≈ 0.125 µM) in assay [4]; 0.0625 µg/mL (≈ 0.125 µM) in assay [5]; 8 µg/mL (≈ 16 µM) in assay [6].
`C[C@@H](N1Cc2cc(-c3cccc(Cl)c3)sc2C1=O)[C@](O)(Cn1cncn1)c1ccc(F)cc1F`: the MIC in assay [1] amounted to 0.0156 µg/mL (≈ 0.0311 µM); in assay [2], 0.0625 µg/mL (≈ 0.125 µM); in assay [3], 0.0625 µg/mL (≈ 0.125 µM); in assay [4], 0.125 µg/mL (≈ 0.25 µM); in assay [5], 0.125 µg/mL (≈ 0.25 µM); in assay [6], 8 µg/mL (≈ 16 µM).
Turning to `C[C@@H](N1Cc2cc(-c3ccc(F)cc3)sc2C1=O)[C@](O)(Cn1cncn1)c1ccc(F)cc1F`, the MIC in assay [1] was determined as 0.0156 µg/mL (≈ 0.0322 µM); in assay [2], 0.0312 µg/mL (≈ 0.0645 µM); in assay [3] it was 0.0612 µg/mL (≈ 0.126 µM); in assay [4] it was 0.0625 µg/mL (≈ 0.129 µM); in assay [5] it was 0.125 µg/mL (≈ 0.258 µM); in assay [6] it was 4 µg/mL (≈ 8.26 µM).
As for `C[C@@H](N1Cc2cc(-c3cccc(F)c3)sc2C1=O)[C@](O)(Cn1cncn1)c1ccc(F)cc1F`, the MIC in assay [1] came out at 0.0156 µg/mL (≈ 0.0322 µM); in assay [2] it was 0.0625 µg/mL (≈ 0.129 µM); in assay [3], 0.125 µg/mL (≈ 0.258 µM); in assay [4] it was 0.0625 µg/mL (≈ 0.129 µM); in assay [5], 0.125 µg/mL (≈ 0.258 µM); in assay [6], 4 µg/mL (≈ 8.26 µM).
In the case of `C[C@@H](N1Cc2cc(-c3ccc(C#N)cc3)sc2C1=O)[C@](O)(Cn1cncn1)c1ccc(F)cc1F`, the minimum inhibitory concentration (MIC) in assay [1] came to 0.0156 µg/mL (≈ 0.0317 µM); in assay [2] it was 0.0156 µg/mL (≈ 0.0317 µM); in assay [3], 0.0156 µg/mL (≈ 0.0317 µM); in assay [4], 0.0156 µg/mL (≈ 0.0317 µM); in assay [5], 0.125 µg/mL (≈ 0.254 µM); in assay [6], 4 µg/mL (≈ 8.14 µM).
For `C[C@@H](N1Cc2cc(-c3cccc(C#N)c3)sc2C1=O)[C@](O)(Cn1cncn1)c1ccc(F)cc1F`, the MIC in assay [1] was determined as 0.0625 µg/mL (≈ 0.127 µM); in assay [2], 0.0625 µg/mL (≈ 0.127 µM); in assay [3] it was 0.125 µg/mL (≈ 0.254 µM); in assay [4], 0.125 µg/mL (≈ 0.254 µM); in assay [5] it was 0.125 µg/mL (≈ 0.254 µM); in assay [6] it was 4 µg/mL (≈ 8.14 µM).
As for `C[C@@H](N1Cc2cc(-c3ccncc3)sc2C1=O)[C@](O)(Cn1cncn1)c1ccc(F)cc1F`, the MIC worked out at 0.0156 µg/mL (≈ 0.0334 µM) in assay [1]; 0.0312 µg/mL (≈ 0.0668 µM) in assay [2]; 0.0312 µg/mL (≈ 0.0668 µM) in assay [3]; 0.0156 µg/mL (≈ 0.0334 µM) in assay [4]; 0.0625 µg/mL (≈ 0.134 µM) in assay [5]; 1 µg/mL (≈ 2.14 µM) in assay [6].
In the case of `C[C@@H](N1Cc2cc(-c3cccnc3)sc2C1=O)[C@](O)(Cn1cncn1)c1ccc(F)cc1F`, the minimal inhibitory concentration (MIC) in assay [1] came to 0.0156 µg/mL (≈ 0.0334 µM); in assay [2], 0.0156 µg/mL (≈ 0.0334 µM); in assay [3], 0.0312 µg/mL (≈ 0.0668 µM); in assay [4], 0.0312 µg/mL (≈ 0.0668 µM); in assay [5], 0.125 µg/mL (≈ 0.267 µM); in assay [6], 4 µg/mL (≈ 8.56 µM).
For the molecule `C[C@@H](N1Cc2cc(-c3cncnc3)sc2C1=O)[C@](O)(Cn1cncn1)c1ccc(F)cc1F`, the MIC in assay [1] was found to be 0.0312 µg/mL (≈ 0.0667 µM); in assay [2] it was 0.0156 µg/mL (≈ 0.0333 µM); in assay [3] it was 0.0625 µg/mL (≈ 0.133 µM); in assay [4], 0.0312 µg/mL (≈ 0.0667 µM); in assay [5], 0.125 µg/mL (≈ 0.267 µM); in assay [6], 4 µg/mL (≈ 8.54 µM).
`C[C@@H](N1Cc2cc(-c3ccc(C#N)nc3)sc2C1=O)[C@](O)(Cn1cncn1)c1ccc(F)cc1F`: the MIC in assay [1] amounted to 0.125 µg/mL (≈ 0.254 µM); in assay [2], 0.0312 µg/mL (≈ 0.0635 µM); in assay [3], 0.125 µg/mL (≈ 0.254 µM); in assay [4], 0.125 µg/mL (≈ 0.254 µM); in assay [5], 0.5 µg/mL (≈ 1.02 µM); in assay [6], 8 µg/mL (≈ 16.2 µM).
As to `C[C@@H](N1Cc2cc(-c3cncc(C#N)c3)sc2C1=O)[C@](O)(Cn1cncn1)c1ccc(F)cc1F`, the MIC came to 0.0156 µg/mL (≈ 0.0317 µM) in assay [1]; 0.0312 µg/mL (≈ 0.0635 µM) in assay [2]; 0.0156 µg/mL (≈ 0.0317 µM) in assay [3]; 0.0312 µg/mL (≈ 0.0635 µM) in assay [4]; 0.125 µg/mL (≈ 0.254 µM) in assay [5]; 4 µg/mL (≈ 8.12 µM) in assay [6].

The MIC is the least concentration at which growth counts as inhibited. A high value points to a less susceptible organism.
